Converted amounts (≈) assume the structure as drawn. A value given as a limit tells only on which side of the number the result lay.

The text below walks through data of ChEMBL document CHEMBL1125603, “2-Chloro-1-(2,4-dichlorophenyl)-3-(1H-imidazol-1-yl)-2-phenylpropan-1-one hydrochloride, a novel, nonmutagenic antibacterial with specific activity against anaerobic bacteria” (1991).

Common to all, as to assay type: functional
For assay [1], the system named is Cutibacterium acnes. Nature of the assay: Minimum inhibitory concentration against Propionibacterium acnes(NCTC 737)(in vitro). In a few lines:
(§1)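 Broth microdilution: drug stock of 200 μg/mL in 20% polyethylene glycol 200/water, serially diluted 2-fold in the wells to final concentrations of 0.8–100 μg/mL. Final inoculum was 10⁸ organisms/mL. Plates were held at 37 °C for 48 h, in an anaerobic chamber for anaerobes or a conventional incubator for aerobes. MIC was then read.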

In the next assay the test system is Klebsiella pneumoniae. Nature of the assay: Minimum inhibitory concentration against Klebsiella pneumoniae (ATCC 13883)(in vitro). In a few lines: as §1
Assay [2] concerns Cutibacterium acnes. Nature of the assay: Minimum inhibitory concentration against Propionibacterium acnes(NCTC 7337)(in vitro). In a few lines:
as §1

The next assay has as its system Pseudomonas aeruginosa. The experiment in a line: Minimum inhibitory concentration against Pseudomonas aeruginosa (ATCC 27853)(in vitro). In a few lines:
as §1

The test system of assay [3] is Bacteroides fragilis. Nature of the assay: Minimum inhibitory concentration against Bacteroides fragilis(NCTC 10581)(in vitro). In a few lines:
as §1

In a further assay the test system is Escherichia coli. The experiment in a line: Minimum inhibitory concentration against Escherichia coli(ATCC 25922)(in vitro). In a few lines: as §1
Assay [4] relates to Clostridium perfringens. Nature of the assay: Minimum inhibitory concentration against Clostridium perfringens (NCTC 523)(in vitro). An outline of the steps: (§2)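 Broth microdilution MIC in 96-well plates. Drugs dissolved in 20% polyethylene glycol 200/water (stock 200 μg/mL), then serially diluted 2-fold in the wells to final concentrations of 0.8–100 μg/mL. Final inoculum 10⁸ organisms/mL. Plates incubated 48 h at 37 °C in an anaerobic chamber before the MIC was read.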

Assay [5] relates to Peptostreptococcus anaerobius. Nature of the assay: Minimum inhibitory concentration against Peptostreptococcus anaerobius(in vitro). In a few lines: as §1
Assay [6] relates to Bacteroides fragilis. Nature of the assay: Minimum inhibitory concentration against Bacteroides fragilis (MZ-R)(in vitro). In a few lines:
as §1

The subject of assay [7] is Bacteroides fragilis. Nature of the assay: Minimum inhibitory concentration against Bacteroides fragilis (WSI)(in vitro). In a few lines: as §1
The test system of another assay is Anaerococcus prevotii. The experiment in a line: Minimum inhibitory concentration against Peptococcus prevotti(in vitro). An outline of the steps:
as §1

Another assay concerns Staphylococcus aureus. The experiment in a line: Minimum inhibitory concentration against Staphylococcus aureus(ATCC 25923)(in vitro). In a few lines:
as §1

Assay [8] has as its system Bacteroides fragilis. The experiment in a line: Minimum inhibitory concentration against Bacteroides fragilis(NCTC 9344)(in vitro). In a few lines:
as §1

In another assay the test system is Streptococcus pyogenes. The experiment in a line: Minimum inhibitory concentration against Streptococcus pyogenes(ATCC 19615)(in vitro). An outline of the steps:
as §1

A further assay relates to Finegoldia magna. The experiment in a line: Minimum inhibitory concentration against Peptococcus magnus(in vitro). An outline of the steps:
as §1

Assay [9] concerns Clostridium perfringens. Nature of the assay: Minimum inhibitory concentration against Clostridium perfringens (NCTC 8237)(in vitro). An outline of the steps:
as §2

Assay [10] deals with Bacteroides fragilis. The experiment in a line: Minimum inhibitory concentration against Bacteroides fragilis(NCTC 9343)(in vitro). In a few lines:
as §1

In assay [11] the test system is Fusobacterium necrophorum. Nature of the assay: Minimum inhibitory concentration against Fusobacterium necrophorum (ATCC 11295)(in vitro). An outline of the steps: as §1
Another assay has as its system Proteus vulgaris. Nature of the assay: Minimum inhibitory concentration against Proteus vulgaris(ATCC 13315)(in vitro). In a few lines: as §1

On to `O=C(c1ccc(Cl)cc1Cl)C(Cn1ccnc1)c1ccccc1` (stereo unspecified), for which the MIC – broadly, the smallest concentration in the dilution series that meets the test's criterion for growth inhibition – against Cutibacterium acnes [1] was under 0.8 µg/mL; against Klebsiella pneumoniae it was over 100 µg/mL; in the assay with Cutibacterium acnes [2], under 0.8 µg/mL; against Pseudomonas aeruginosa, over 100 µg/mL; against Bacteroides fragilis [3], under 0.8 µg/mL; in the assay on Escherichia coli, over 100 µg/mL. Further, the MIC (with Clostridium perfringens [4]; in assay [5]; against Bacteroides fragilis [6]; in the assay with Bacteroides fragilis [7]; against Anaerococcus prevotii; against Staphylococcus aureus) was under 0.8 µg/mL throughout. Moreover, the minimum inhibitory concentration (MIC) (against Bacteroides fragilis [8]; against Streptococcus pyogenes; in the assay with Finegoldia magna; against Clostridium perfringens [9]; in the assay with Bacteroides fragilis [10]; in assay [11]) was under 0.8 µg/mL in each case. In addition, the MIC against Proteus vulgaris is 6.2 µg/mL (≈ 18 µM).
On to `O=C(c1ccc(Cl)cc1Cl)C(Cl)(Cn1ccnc1)c1ccccc1` (stereo unspecified), for which the MIC was under 0.8 µg/mL against Cutibacterium acnes [1]; over 100 µg/mL in the assay on Klebsiella pneumoniae; under 0.8 µg/mL in the assay with Cutibacterium acnes [2]; over 100 µg/mL against Pseudomonas aeruginosa; under 0.8 µg/mL with Bacteroides fragilis [3]; over 100 µg/mL against Escherichia coli. For the same compound, the MIC in the assay with Clostridium perfringens [4] is under 0.8 µg/mL; in assay [5], under 0.8 µg/mL; in the assay on Bacteroides fragilis [6], under 0.8 µg/mL; against Bacteroides fragilis [7], under 0.8 µg/mL; against Anaerococcus prevotii, under 0.8 µg/mL; against Staphylococcus aureus, 25 µg/mL (≈ 65.8 µM). Further, the MIC is under 0.8 µg/mL against Bacteroides fragilis [8]; 1.5 µg/mL (≈ 3.95 µM) against Streptococcus pyogenes; under 0.8 µg/mL against Finegoldia magna; under 0.8 µg/mL against Clostridium perfringens [9]; under 0.8 µg/mL against Bacteroides fragilis [10]; under 0.8 µg/mL in [11]. Further, the MIC in the assay with Proteus vulgaris was over 100 µg/mL.
For `Cc1ncc([N+](=O)[O-])n1CCO` [METRONIDAZOLE], the MIC in the assay with Cutibacterium acnes [1] was over 100 µg/mL; in the assay with Cutibacterium acnes [2], over 100 µg/mL; with Bacteroides fragilis [3], under 0.8 µg/mL; in the assay on Clostridium perfringens [4] it was under 0.8 µg/mL; in [5], under 0.8 µg/mL; with Bacteroides fragilis [6], 6.2 µg/mL (≈ 36.2 µM). For the same compound, the MIC with Bacteroides fragilis [7] is 1.5 µg/mL (≈ 8.76 µM); against Anaerococcus prevotii, 1.5 µg/mL (≈ 8.76 µM); with Bacteroides fragilis [8] it was under 0.8 µg/mL; against Finegoldia magna it was under 0.8 µg/mL; in the assay with Clostridium perfringens [9], under 0.8 µg/mL; against Bacteroides fragilis [10], under 0.8 µg/mL. In addition, the MIC in assay [11] was under 0.8 µg/mL.
In the case of `C=C(C(=O)c1ccc(Cl)cc1Cl)c1ccccc1`, the MIC was under 0.8 µg/mL against Cutibacterium acnes [1]; over 100 µg/mL with Klebsiella pneumoniae; under 0.8 µg/mL against Cutibacterium acnes [2]; over 100 µg/mL in the assay with Pseudomonas aeruginosa; under 0.8 µg/mL with Bacteroides fragilis [3]; over 100 µg/mL against Escherichia coli. The MIC (against Clostridium perfringens [4]; in assay [5]; with Bacteroides fragilis [6]; against Bacteroides fragilis [7]; against Anaerococcus prevotii; against Staphylococcus aureus) was under 0.8 µg/mL throughout. Further, the MIC (against Bacteroides fragilis [8]; in the assay on Streptococcus pyogenes; in the assay with Finegoldia magna; in the assay with Clostridium perfringens [9]; against Bacteroides fragilis [10]; in assay [11]) was under 0.8 µg/mL throughout. The compound also came in with an MIC in the assay with Proteus vulgaris of 6.2 µg/mL (≈ 22.4 µM).
As to `O=C(c1ccc(Cl)cc1Cl)C(O)(Cn1ccnc1)c1ccccc1` (stereo unspecified), the MIC in the assay on Cutibacterium acnes [1] is 100 µg/mL (≈ 277 µM); in the assay with Klebsiella pneumoniae, over 100 µg/mL; against Cutibacterium acnes [2], 50 µg/mL (≈ 138 µM); against Bacteroides fragilis [3], 50 µg/mL (≈ 138 µM); in the assay on Escherichia coli it was over 100 µg/mL; in the assay on Clostridium perfringens [4] it was 12.5 µg/mL (≈ 34.6 µM). In addition, the MIC in assay [5] is 50 µg/mL (≈ 138 µM); against Bacteroides fragilis [6], over 100 µg/mL; in the assay with Bacteroides fragilis [7], over 100 µg/mL; against Anaerococcus prevotii, 12.5 µg/mL (≈ 34.6 µM); in the assay with Staphylococcus aureus, 25 µg/mL (≈ 69.2 µM); against Bacteroides fragilis [8] it was over 100 µg/mL. In addition, the MIC with Finegoldia magna is over 100 µg/mL; in the assay with Clostridium perfringens [9], 25 µg/mL (≈ 69.2 µM); against Bacteroides fragilis [10], over 100 µg/mL; in assay [11], over 100 µg/mL; in the assay with Proteus vulgaris, over 100 µg/mL.
For the compound `O=C(c1ccc(Cl)cc1Cl)C(F)(Cn1ccnc1)c1ccccc1` (stereo unspecified), the MIC against Cutibacterium acnes [1] is 25 µg/mL (≈ 68.8 µM); in the assay on Klebsiella pneumoniae, over 100 µg/mL; with Cutibacterium acnes [2] it was 25 µg/mL (≈ 68.8 µM); in the assay with Pseudomonas aeruginosa it was over 100 µg/mL; with Bacteroides fragilis [3], 50 µg/mL (≈ 138 µM); against Escherichia coli, over 100 µg/mL. Moreover, the MIC in the assay on Clostridium perfringens [4] came out at 3.1 µg/mL (≈ 8.53 µM); in assay [5], 25 µg/mL (≈ 68.8 µM); in the assay on Bacteroides fragilis [6], 50 µg/mL (≈ 138 µM); against Bacteroides fragilis [7] it was 50 µg/mL (≈ 138 µM); against Anaerococcus prevotii, 6.2 µg/mL (≈ 17.1 µM); in the assay with Staphylococcus aureus, 50 µg/mL (≈ 138 µM). The MIC against Bacteroides fragilis [8] was 50 µg/mL (≈ 138 µM); against Streptococcus pyogenes, 6.2 µg/mL (≈ 17.1 µM); against Finegoldia magna, 25 µg/mL (≈ 68.8 µM); against Clostridium perfringens [9] it was 3.1 µg/mL (≈ 8.53 µM); against Bacteroides fragilis [10], 50 µg/mL (≈ 138 µM); in assay [11], 25 µg/mL (≈ 68.8 µM). The same compound showed an MIC with Proteus vulgaris of over 100 µg/mL.
On to `O=C(c1ccc(Cl)cc1Cl)C(Br)(Cn1ccnc1)c1ccccc1` (stereo unspecified), for which the MIC is under 0.8 µg/mL in the assay on Cutibacterium acnes [1]; over 100 µg/mL in the assay with Klebsiella pneumoniae; under 0.8 µg/mL against Cutibacterium acnes [2]; over 100 µg/mL against Pseudomonas aeruginosa; under 0.8 µg/mL with Bacteroides fragilis [3]; over 100 µg/mL in the assay on Escherichia coli. In addition, the MIC in the assay on Clostridium perfringens [4] was under 0.8 µg/mL; in assay [5], 1.5 µg/mL (≈ 3.54 µM); in the assay on Bacteroides fragilis [6], under 0.8 µg/mL; in the assay with Bacteroides fragilis [7] it was under 0.8 µg/mL; with Anaerococcus prevotii, 1.5 µg/mL (≈ 3.54 µM); against Staphylococcus aureus, 1.5 µg/mL (≈ 3.54 µM). In addition, the MIC was under 0.8 µg/mL with Bacteroides fragilis [8]; under 0.8 µg/mL against Streptococcus pyogenes; 1.5 µg/mL (≈ 3.54 µM) against Finegoldia magna; under 0.8 µg/mL against Clostridium perfringens [9]; under 0.8 µg/mL in the assay with Bacteroides fragilis [10]; under 0.8 µg/mL in [11]. In the assay on Proteus vulgaris, this compound showed an MIC of 12.5 µg/mL (≈ 29.5 µM).
On to POLYMYXIN B, for which the MIC against Klebsiella pneumoniae is under 0.8 µg/mL; in the assay with Pseudomonas aeruginosa, 3.1 µg/mL; against Escherichia coli it was under 0.8 µg/mL; in the assay with Staphylococcus aureus it was 25 µg/mL; against Streptococcus pyogenes, 1.5 µg/mL; against Proteus vulgaris, 1.5 µg/mL.
